Results reported in ChEMBL document CHEMBL4339195, “Di-aryl Sulfonamide Motif Adds π-Stacking Bulk in Negative Allosteric Modulators of the NMDA Receptor” (ACS Med Chem Lett, 2019).
Activity calls are given as the source filed them. No cut-off for these calls is given here.

Key:
[1] = target: Glutamate NMDA receptor; Grin1/Grin2c (Rattus norvegicus, UniProt P35439+Q00961); test: Negative allosteric modulation of recombinant rat GluN1/GluN2C expressed in Xenopus laevis oocytes assessed as inhibition of glutamate/glycine-induced current response at -40 mV holding potential by two-electrode voltage clamp method; format: cell-based
How it was run: (§1)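 Oocytes recorded while the drug is co-applied with a maximally effective 100 µM glutamate plus 30 µM glycine. Response is expressed as percent of the glutamate/glycine control. IC50 comes from a Hill fit to the average composite concentration-response curve. 8-16 oocytes from 2-3 frogs per compound and receptor.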

[2] = target: Ionotropic glutamate receptor NMDA 1/2D (Rattus norvegicus, UniProt P35439+Q62645); test: Negative allosteric modulation of recombinant rat GluN1/GluN2D expressed in Xenopus laevis oocytes assessed as inhibition of glutamate/glycine-induced current response at -40 mV holding potential by two-electrode voltage clamp method; format: cell-based; how it was run: as §1
[3] = target: T1, Glutamate NMDA receptor; Grin1/Grin2c (Rattus norvegicus) (UniProt P35439+Q00961); test: Negative allosteric modulation of recombinant rat GluN1/GluN2C expressed in Xenopus laevis oocytes assessed as inhibition of glutamate/glycine-induced current response at 30 uM at -40 mV holding potential by two-electrode voltage clamp method relative to glutamate/glycine; format: cell-based; conditions: for residual activity: values are per cent of control; how it was run: as §1
[4] = target: T2, Ionotropic glutamate receptor NMDA 1/2D (Rattus norvegicus) (UniProt P35439+Q62645); test: Negative allosteric modulation of recombinant rat GluN1/GluN2D expressed in Xenopus laevis oocytes assessed as inhibition of glutamate/glycine-induced current response at 30 uM at -40 mV holding potential by two-electrode voltage clamp method relative to glutamate/glycine; format: cell-based; conditions: for residual activity: values are per cent of control; how it was run: as §1
[5] = target: T1, Glutamate NMDA receptor; Grin1/Grin2c (Rattus norvegicus); test: Negative allosteric modulation of recombinant rat GluN1/GluN2C expressed in Xenopus laevis oocytes assessed as inhibition of glutamate/glycine-induced current response at saturated concentration at -40 mV holding potential by two-electrode voltage clamp method relative to glutamate/glycine; format: cell-based
How it was run: (§2)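 Hill fit of the composite concentration-response curve in oocytes, with agonist 100 µM glutamate plus 30 µM glycine. Residual response in saturating compound is either fixed at 0 or fitted. 8-16 oocytes from 2-3 frogs.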

[6] = target: T2, Ionotropic glutamate receptor NMDA 1/2D (Rattus norvegicus); test: Negative allosteric modulation of recombinant rat GluN1/GluN2D expressed in Xenopus laevis oocytes assessed as inhibition of glutamate/glycine-induced current response at saturated concentration at -40 mV holding potential by two-electrode voltage clamp method relative to glutamate/glycine; format: cell-based; how it was run: as §2
[7] = target: T1, Glutamate NMDA receptor; Grin1/Grin2c (Rattus norvegicus); test: Potency index, ratio of NP11999 IC50 to test compound IC50 for negative allosteric modulation of recombinant rat GluN1/GluN2C expressed in Xenopus laevis oocytes assessed as inhibition of glutamate/glycine-induced current response; format: cell-based
[8] = target: T2, Ionotropic glutamate receptor NMDA 1/2D (Rattus norvegicus); test: Potency index, ratio of NP11999 IC50 to test compound IC50 for negative allosteric modulation of recombinant rat GluN1/GluN2D expressed in Xenopus laevis oocytes assessed as inhibition of glutamate/glycine-induced current response; format: cell-based
[9] = target: Glutamate receptor 1 (Rattus norvegicus) (UniProt P19490); test: Negative allosteric modulation of recombinant rat GluA1 expressed in Xenopus laevis oocytes assessed as inhibition of glutamate-induced current response at 30 uM at -40 mV holding potential by two-electrode voltage clamp method relative to glutamate alone; format: cell-based
Glutamate receptor 1 (Rattus norvegicus), sequence (P19490 whole entry): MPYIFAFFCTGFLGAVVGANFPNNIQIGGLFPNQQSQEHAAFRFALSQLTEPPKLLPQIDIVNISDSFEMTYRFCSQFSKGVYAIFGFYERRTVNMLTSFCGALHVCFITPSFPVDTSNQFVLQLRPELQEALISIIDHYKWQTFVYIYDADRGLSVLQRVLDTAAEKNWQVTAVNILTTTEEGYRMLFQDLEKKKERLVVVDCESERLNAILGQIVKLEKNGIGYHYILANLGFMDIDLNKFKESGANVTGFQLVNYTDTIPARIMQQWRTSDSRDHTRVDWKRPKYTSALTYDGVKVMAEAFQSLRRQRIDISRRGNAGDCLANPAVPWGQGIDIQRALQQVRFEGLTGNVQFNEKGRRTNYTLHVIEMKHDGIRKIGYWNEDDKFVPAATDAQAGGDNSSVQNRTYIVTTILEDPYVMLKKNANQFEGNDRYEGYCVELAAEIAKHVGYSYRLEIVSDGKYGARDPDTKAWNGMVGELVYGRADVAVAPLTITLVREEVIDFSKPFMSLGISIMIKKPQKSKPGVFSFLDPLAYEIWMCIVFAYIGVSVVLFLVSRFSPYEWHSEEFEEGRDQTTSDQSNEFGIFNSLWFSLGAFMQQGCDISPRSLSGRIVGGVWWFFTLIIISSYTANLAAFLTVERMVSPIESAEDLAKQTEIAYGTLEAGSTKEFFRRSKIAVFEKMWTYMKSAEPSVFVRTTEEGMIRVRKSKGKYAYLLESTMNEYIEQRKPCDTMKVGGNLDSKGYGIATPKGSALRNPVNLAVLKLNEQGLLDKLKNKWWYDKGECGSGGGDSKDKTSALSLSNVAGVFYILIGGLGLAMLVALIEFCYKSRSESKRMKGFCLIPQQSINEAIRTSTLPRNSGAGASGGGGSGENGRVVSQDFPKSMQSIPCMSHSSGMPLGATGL
How it was run: (§3)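 Oocyte two-electrode voltage clamp at -40 mV holding. Test compound co-applied with agonist; response given as percent of the mean of control and recovery currents to agonist alone. Agonists: 100 µM glutamate (AMPA, kainate), 100 µM GABA (GABA receptors), 100 µM glycine (glycine receptor), 100 µM serotonin (5-HT3A), 9 µM ATP (P2X), 1 µM acetylcholine (nicotinic).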

Homo sapiens = species: Homo sapiens; test: Negative allosteric modulation of human GluA2 R607Q mutant expressed in Xenopus laevis oocytes assessed as inhibition of glutamate-induced current response at 30 uM at -40 mV holding potential by two-electrode voltage clamp method relative to glutamate alone; format: cell-based; how it was run: as §3
[10] = tested on: Glutamate receptor 3 (Homo sapiens), P42263 [L513Y]; test: Negative allosteric modulation of human GluA3 L513Y mutant expressed in Xenopus laevis oocytes assessed as inhibition of glutamate-induced current response at 30 uM at -40 mV holding potential by two-electrode voltage clamp method relative to glutamate alone; format: cell-based; how it was run: as §3
Glutamate receptor 3 (Homo sapiens), P42263 [L513Y], sequence (P42263 whole entry L513Y): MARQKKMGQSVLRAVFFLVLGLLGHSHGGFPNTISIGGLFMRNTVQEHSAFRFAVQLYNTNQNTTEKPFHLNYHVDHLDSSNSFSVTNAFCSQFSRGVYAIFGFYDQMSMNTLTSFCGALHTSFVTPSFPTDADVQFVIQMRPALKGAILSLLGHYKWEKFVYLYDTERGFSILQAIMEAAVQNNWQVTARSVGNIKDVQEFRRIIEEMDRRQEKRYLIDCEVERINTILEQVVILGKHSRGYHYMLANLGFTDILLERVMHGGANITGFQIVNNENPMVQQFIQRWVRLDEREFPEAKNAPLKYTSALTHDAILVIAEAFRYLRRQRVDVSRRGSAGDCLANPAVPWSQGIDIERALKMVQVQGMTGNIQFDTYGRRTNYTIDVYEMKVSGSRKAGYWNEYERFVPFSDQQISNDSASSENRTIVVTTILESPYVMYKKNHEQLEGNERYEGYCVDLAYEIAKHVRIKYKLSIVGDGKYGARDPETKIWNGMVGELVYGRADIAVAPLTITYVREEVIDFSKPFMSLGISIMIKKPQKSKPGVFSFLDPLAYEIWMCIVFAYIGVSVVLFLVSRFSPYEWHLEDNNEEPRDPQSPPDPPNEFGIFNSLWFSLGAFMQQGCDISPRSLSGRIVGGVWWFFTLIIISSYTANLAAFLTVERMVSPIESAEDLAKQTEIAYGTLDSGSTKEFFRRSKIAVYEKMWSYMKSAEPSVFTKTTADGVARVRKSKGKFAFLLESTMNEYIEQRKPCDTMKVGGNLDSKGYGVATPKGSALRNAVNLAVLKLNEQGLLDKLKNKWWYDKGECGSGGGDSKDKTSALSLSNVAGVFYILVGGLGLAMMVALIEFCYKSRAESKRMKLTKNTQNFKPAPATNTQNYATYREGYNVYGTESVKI

[11] = tested on: Glutamate receptor 4 (Homo sapiens), P48058 [L505Y]; test: Negative allosteric modulation of human GluA4 L505Y mutant expressed in Xenopus laevis oocytes assessed as inhibition of glutamate-induced current response at 30 uM at -40 mV holding potential by two-electrode voltage clamp method relative to glutamate alone; format: cell-based; how it was run: as §3
Glutamate receptor 4 (Homo sapiens), P48058 [L505Y], sequence (P48058 whole entry L505Y): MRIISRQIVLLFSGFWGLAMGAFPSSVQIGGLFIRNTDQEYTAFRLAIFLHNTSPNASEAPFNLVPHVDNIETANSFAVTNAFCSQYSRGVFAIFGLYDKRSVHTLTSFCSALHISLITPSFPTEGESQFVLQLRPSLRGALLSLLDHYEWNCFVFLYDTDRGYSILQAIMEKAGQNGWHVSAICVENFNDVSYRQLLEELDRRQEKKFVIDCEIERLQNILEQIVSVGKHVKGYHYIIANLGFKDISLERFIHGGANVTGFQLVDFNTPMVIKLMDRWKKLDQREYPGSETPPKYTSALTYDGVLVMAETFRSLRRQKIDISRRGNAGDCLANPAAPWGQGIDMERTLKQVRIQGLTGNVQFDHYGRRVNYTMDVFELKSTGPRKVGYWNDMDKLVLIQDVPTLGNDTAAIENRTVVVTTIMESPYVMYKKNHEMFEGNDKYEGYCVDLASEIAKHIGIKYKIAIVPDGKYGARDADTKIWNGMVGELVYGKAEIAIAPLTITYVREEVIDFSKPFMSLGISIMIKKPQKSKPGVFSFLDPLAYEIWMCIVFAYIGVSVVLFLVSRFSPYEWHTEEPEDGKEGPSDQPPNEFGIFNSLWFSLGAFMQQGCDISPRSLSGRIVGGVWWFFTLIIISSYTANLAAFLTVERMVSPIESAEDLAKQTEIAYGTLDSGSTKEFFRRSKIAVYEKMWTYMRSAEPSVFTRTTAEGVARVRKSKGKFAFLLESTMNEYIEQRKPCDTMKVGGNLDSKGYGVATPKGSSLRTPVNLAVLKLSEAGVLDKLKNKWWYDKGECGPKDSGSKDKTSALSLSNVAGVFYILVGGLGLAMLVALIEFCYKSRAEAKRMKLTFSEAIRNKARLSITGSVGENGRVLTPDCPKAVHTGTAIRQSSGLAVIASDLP

[12] = target: Glutamate receptor ionotropic, kainate 2 (Rattus norvegicus) (UniProt P42260); test: Negative allosteric modulation of rat GluK2 expressed in Xenopus laevis oocytes assessed as inhibition of glutamate-induced current response at 30 uM at -40 mV holding potential in presence of concanavalin A by two-electrode voltage clamp method relative to glutamate alone; format: cell-based; how it was run: as §3
Glutamate receptor ionotropic, kainate 2 (Rattus norvegicus), sequence (P42260 whole entry): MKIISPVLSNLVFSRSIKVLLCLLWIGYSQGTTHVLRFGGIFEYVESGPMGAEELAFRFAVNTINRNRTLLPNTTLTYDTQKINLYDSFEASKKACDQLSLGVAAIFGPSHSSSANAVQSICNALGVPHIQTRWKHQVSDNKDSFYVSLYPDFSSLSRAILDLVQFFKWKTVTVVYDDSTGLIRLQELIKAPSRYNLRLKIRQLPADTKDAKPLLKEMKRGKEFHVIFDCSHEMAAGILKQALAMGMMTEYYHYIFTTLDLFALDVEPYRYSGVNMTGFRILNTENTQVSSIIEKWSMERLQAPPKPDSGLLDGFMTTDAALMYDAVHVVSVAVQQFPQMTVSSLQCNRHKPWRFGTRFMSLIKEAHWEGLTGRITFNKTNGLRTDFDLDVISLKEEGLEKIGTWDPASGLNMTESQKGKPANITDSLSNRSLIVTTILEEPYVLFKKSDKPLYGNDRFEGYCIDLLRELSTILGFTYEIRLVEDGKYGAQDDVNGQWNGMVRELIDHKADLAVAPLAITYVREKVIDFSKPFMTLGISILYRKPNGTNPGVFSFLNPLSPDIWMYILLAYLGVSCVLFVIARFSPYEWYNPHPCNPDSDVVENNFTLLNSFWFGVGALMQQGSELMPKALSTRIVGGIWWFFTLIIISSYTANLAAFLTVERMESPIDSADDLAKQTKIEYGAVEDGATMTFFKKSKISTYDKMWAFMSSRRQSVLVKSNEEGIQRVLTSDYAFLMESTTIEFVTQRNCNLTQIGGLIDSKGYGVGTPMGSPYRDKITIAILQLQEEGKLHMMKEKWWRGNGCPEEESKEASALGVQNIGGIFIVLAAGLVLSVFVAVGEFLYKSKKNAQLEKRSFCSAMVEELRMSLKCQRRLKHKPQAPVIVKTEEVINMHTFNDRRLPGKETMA

Rattus norvegicus [13] = species: Rattus norvegicus; test: Negative allosteric modulation of rat GABAA alpha1beta2gamma2S expressed in Xenopus laevis oocytes assessed as inhibition of GABA-induced current response at 30 uM at -40 mV holding potential by two-electrode voltage clamp method relative to GABA alone; format: cell-based; how it was run: as §3
Rattus norvegicus [14] = species: Rattus norvegicus; test: Negative allosteric modulation of rat GABAA rho expressed in Xenopus laevis oocytes assessed as inhibition of GABA-induced current response at 30 uM at -40 mV holding potential by two-electrode voltage clamp method relative to GABA alone; format: cell-based; how it was run: as §3
[15] = target: T3, Glycine receptor subunit alpha-1 (Rattus norvegicus) (UniProt P07727); test: Negative allosteric modulation of rat glycine alpha1 expressed in Xenopus laevis oocytes assessed as inhibition of glycine-induced current response at 30 uM at -40 mV holding potential by two-electrode voltage clamp method relative to glycine alone; format: cell-based; how it was run: as §3
T3 sequence (whole entry): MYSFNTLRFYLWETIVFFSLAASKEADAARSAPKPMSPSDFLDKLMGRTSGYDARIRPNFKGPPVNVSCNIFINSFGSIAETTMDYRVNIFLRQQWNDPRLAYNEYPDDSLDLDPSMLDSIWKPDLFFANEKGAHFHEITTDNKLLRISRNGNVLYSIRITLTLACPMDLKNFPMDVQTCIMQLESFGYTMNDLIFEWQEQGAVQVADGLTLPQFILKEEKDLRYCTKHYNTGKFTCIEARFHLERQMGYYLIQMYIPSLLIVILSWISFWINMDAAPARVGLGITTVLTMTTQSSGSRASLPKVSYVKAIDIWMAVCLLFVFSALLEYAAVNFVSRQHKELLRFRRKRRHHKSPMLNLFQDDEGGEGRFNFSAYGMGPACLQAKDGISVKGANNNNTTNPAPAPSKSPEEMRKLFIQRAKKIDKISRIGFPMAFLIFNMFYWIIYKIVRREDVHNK

[16] = target: T4, 5-hydroxytryptamine receptor 3A (Rattus norvegicus) (UniProt P35563); test: Negative allosteric modulation of rat 5HT3A expressed in Xenopus laevis oocytes assessed as inhibition of serotonin-induced current response at 30 uM at -40 mV holding potential by two-electrode voltage clamp method relative to serotonin alone; format: cell-based; how it was run: as §3
T4 sequence (whole entry): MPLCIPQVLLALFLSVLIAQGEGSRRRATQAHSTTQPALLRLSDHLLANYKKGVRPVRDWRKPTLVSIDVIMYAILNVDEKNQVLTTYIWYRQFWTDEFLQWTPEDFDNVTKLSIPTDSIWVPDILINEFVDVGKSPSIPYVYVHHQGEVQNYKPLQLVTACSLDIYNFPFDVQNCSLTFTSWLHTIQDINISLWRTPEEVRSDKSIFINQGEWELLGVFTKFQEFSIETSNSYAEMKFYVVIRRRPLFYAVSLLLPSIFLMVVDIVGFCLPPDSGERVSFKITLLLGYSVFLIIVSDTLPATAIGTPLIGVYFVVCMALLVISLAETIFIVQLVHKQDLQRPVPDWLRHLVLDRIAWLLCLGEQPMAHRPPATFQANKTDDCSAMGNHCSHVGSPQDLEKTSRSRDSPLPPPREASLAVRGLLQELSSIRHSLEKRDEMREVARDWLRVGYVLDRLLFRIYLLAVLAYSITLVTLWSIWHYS

[17] = target: CHRNA1/CHRNB1/CHRNG/CHRND (Rattus norvegicus) (UniProt P25109+P25108+P25110+P18916); test: Negative allosteric modulation of rat alpha1betagammadelta nACHR expressed in Xenopus laevis oocytes assessed as inhibition of acetylcholine-induced current response at 30 uM at -40 mV holding potential by two-electrode voltage clamp method relative to acetylcholine alone; format: cell-based; how it was run: as §3
[18] = target: T2, Ionotropic glutamate receptor NMDA 1/2D (Rattus norvegicus); test: Negative allosteric modulation of recombinant rat GluN1/GluN2D expressed in Xenopus laevis oocytes assessed as residual glutamate/glycine-induced current response at 10 uM at -40 mV holding potential by two-electrode voltage clamp method relative to glutamate/glycine
[19] = target: T1, Glutamate NMDA receptor; Grin1/Grin2c (Rattus norvegicus); test: Negative allosteric modulation of recombinant rat GluN1/GluN2C expressed in Xenopus laevis oocytes assessed as remaining glutamate/glycine-induced current response at 10 uM at -40 mV holding potential by two-electrode voltage clamp method relative to glutamate/glycine
[20] = target: T5, Glutamate NMDA receptor; Grin1/Grin2a (Rattus norvegicus) (UniProt P35439+Q00959); test: Negative allosteric modulation of recombinant rat GluN1/GluN2A expressed in Xenopus laevis oocytes assessed as residual glutamate/glycine-induced current response at 30 uM at -40 mV holding potential by two-electrode voltage clamp method relative to glutamate/glycine
[21] = target: Glutamate NMDA receptor; Grin1/Grin2a (Rattus norvegicus, UniProt P35439+Q00959); test: Negative allosteric modulation of recombinant rat GluN1/GluN2A expressed in Xenopus laevis oocytes assessed as inhibition of glutamate/glycine-induced current response at -40 mV holding potential by two-electrode voltage clamp method; format: cell-based; how it was run: as §1
[22] = target: T5, Glutamate NMDA receptor; Grin1/Grin2a (Rattus norvegicus); test: Negative allosteric modulation of recombinant rat GluN1/GluN2A expressed in Xenopus laevis oocytes assessed as remaining glutamate/glycine-induced current response at 6 uM at -40 mV holding potential by two-electrode voltage clamp method relative to glutamate/glycine

Row | SMILES | IC50 [1] [µM] | IC50 [2] [µM] | residual activity [3] [%] | residual activity [4] [%] | inhibition [5] [%] | inhibition [6] [%] | other results
1 | CCN(CC)C(=O)Oc1ccc(C(=O)Nc2ccc(CNS(=O)(=O)c3cccnc3)cc2)cc1 | 35 | 24 | 58 | 45 | 0 | 0 | –
2 | CCN(CC)C(=O)Oc1ccc(C(=O)Nc2cccc(CCNS(=O)(=O)c3ccc(F)c(Cl)c3)c2)cc1 | 2.4 | 1.3 | 41 | 28 | 0 | 0 | Ratio IC50 [7]: < 6; Ratio IC50 [8]: < 6
3 | CCN(CC)C(=O)Oc1ccc(C(=O)Nc2ccc(C(=O)Nc3ccccc3)cc2)cc1 | – | > 100 | – | – | – | – | –
4 | CCN(CC)C(=O)Oc1ccc(C(=O)Nc2cccc3cc[nH]c23)cc1 | 3.7 | 2.2 | – | – | – | – | inhibition [9]: Active; inhibition (Homo sapiens): Active; inhibition [10]: Active; inhibition [11]: Active; inhibition [12]: Active; inhibition (Rattus norvegicus [13]): Active; inhibition (Rattus norvegicus [14]): Active; inhibition [15]: inactive; inhibition [16]: inactive; inhibition [17]: inactive; residual activity [18]: 16%; residual activity [19]: 24%
5 | CCN(CC)C(=O)Oc1ccc(C(=O)Nc2cccc(CNS(=O)(=O)c3ccccc3)c2)cc1 | 45 | 29 | 60 | 46 | 0 | 0 | –
6 | CCN(CC)C(=O)Oc1ccc(C(=O)Nc2cccc(C(=O)Nc3ccccc3)c2)cc1 | – | 8 | – | – | – | – | –
7 | CCN(CC)C(=O)Oc1ccc(C(=O)Nc2cccc(CCNS(=O)(=O)c3cccnc3)c2)cc1 | 3.2 | 2.7 | 8.5 | 8.6 | 0 | 0 | Ratio IC50 [7]: < 6; Ratio IC50 [8]: < 6
8 | CCN(CC)C(=O)Oc1ccc(C(=O)Nc2ccccc2)cc1 | 8.6 | 5.8 to 6 | – | – | – | – | residual activity [18]: 37%; residual activity [19]: 49%
9 | CCN(CC)C(=O)Oc1ccc(C(=O)Nc2ccc(CCNS(=O)(=O)c3ccc(F)c(Cl)c3)cc2)cc1 | – | – | – | – | 0 | 0 | inhibition [3]: 21%; inhibition [4]: 26%
10 | CCN(CC)C(=O)Oc1ccc(C(=O)Nc2cccc(CCNC(=O)c3ccccc3)c2)cc1 | 37 | 29 | 56 | 49 | – | – | residual activity [20]: 82%
11 | CCN(CC)C(=O)Oc1ccc(C(=O)Nc2ccc(CCNS(=O)(=O)c3cccnc3)cc2)cc1 | 12 | 5.1 | 37 | 26 | 0 | 0 | –
12 | O=C(NCc1ccc(C(=O)NNC(=O)c2ccccc2)cc1)c1ccc(F)c(Cl)c1 | – | – | – | – | – | – | residual activity [20]: 102%
13 | CCN(CC)C(=O)Oc1ccc(C(=O)Nc2ccc(CNS(=O)(=O)c3ccccc3)cc2)cc1 | 22 | 10 | 42 | 20 | 41 | 27 | –
14 | O=C(NNC(=O)c1ccc(CNS(=O)(=O)c2ccc(F)c(Cl)c2)cc1)c1ccccc1 | – | – | < 15 | < 15 | – | – | IC50 [21]: 0.17 µM; residual activity [18]: 88%; residual activity [22]: 5.1%; residual activity [19]: 95%
15 | CCN(CC)C(=O)Oc1ccc(C(=O)Nc2cccc(CNS(=O)(=O)c3cccnc3)c2)cc1 | 34 | 23 | 52 | 42 | 0 | 0 | –
16 | CCN(CC)C(=O)Oc1ccc(C(=O)Nc2ccc(CCNS(=O)(=O)c3ccccc3)cc2)cc1 | – | – | – | – | 0 | 0 | inhibition [3]: 23%; inhibition [4]: 33%
